Source: ChEMBL document CHEMBL1154186, “Synthesis, kinase inhibitory potencies, and in vitro antiproliferative evaluation of new Pim kinase inhibitors” (J Med Chem, 2009)

Columns and labels:
[1] = target: T1, Eukaryotic elongation factor 2 kinase (Homo sapiens) (UniProt O00418); test: Inhibition of EF2K assessed as residual enzyme activity at 10 uM relative to untreated control
T1 sequence (whole entry): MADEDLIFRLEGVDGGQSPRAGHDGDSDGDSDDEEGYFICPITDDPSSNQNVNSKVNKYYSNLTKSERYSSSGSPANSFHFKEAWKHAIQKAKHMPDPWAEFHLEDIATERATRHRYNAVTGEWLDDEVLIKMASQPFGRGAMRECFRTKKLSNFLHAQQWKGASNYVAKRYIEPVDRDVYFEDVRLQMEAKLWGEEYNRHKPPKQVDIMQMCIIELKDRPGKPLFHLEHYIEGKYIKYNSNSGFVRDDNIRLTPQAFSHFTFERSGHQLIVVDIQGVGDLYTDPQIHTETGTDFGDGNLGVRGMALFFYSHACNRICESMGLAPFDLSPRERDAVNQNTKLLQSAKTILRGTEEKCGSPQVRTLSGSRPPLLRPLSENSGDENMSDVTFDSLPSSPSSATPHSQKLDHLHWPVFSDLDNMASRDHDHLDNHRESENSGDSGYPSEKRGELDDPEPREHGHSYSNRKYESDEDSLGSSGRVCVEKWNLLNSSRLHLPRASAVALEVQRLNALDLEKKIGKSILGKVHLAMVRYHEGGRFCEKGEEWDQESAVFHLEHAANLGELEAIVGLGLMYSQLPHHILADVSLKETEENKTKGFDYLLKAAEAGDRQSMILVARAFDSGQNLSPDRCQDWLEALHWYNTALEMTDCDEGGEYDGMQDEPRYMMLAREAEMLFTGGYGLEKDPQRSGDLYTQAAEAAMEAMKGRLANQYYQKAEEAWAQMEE

[2] = target: Mitogen-activated protein kinase 3 (Homo sapiens) (UniProt P27361); test: Inhibition of ERK1 assessed as residual enzyme activity at 10 uM relative to untreated control
Method in brief: (§1)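 Radiometric filter-binding assay at 21 °C for 30 min. Mix: 50 mM Tris/HCl pH 7.5, 0.1 mM EGTA, 0.1% 2-mercaptoethanol, 10 mM Mg acetate and [γ-33P]ATP (800 cpm/pmol) at 5 µM. Stopped with orthophosphoric acid and spotted on P81. Compound at 10 µM; activity given as % remaining versus no-inhibitor control, duplicates. Kinases human full-length unless noted.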

[3] = target: Homeodomain-interacting protein kinase 3 (Homo sapiens) (UniProt Q9H422); test: Inhibition of HIPK3 assessed as residual enzyme activity at 10 uM relative to untreated control
Method in brief: (§2)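 Kinases of human origin, except CK1δ, which is rat. Run in 50 mM Tris/HCl pH 7.5, 0.1 mM EGTA, 0.1% 2-mercaptoethanol and 10 mM Mg acetate, with [γ-33P]ATP at 20 µM, 30 min at 21 °C. Acid-stopped and captured on P81 filters. Compound tested at 10 µM; residual % of uninhibited control, duplicate determinations.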

[4] = target: Tyrosine-protein kinase CSK (Homo sapiens) (UniProt P41240); test: Inhibition of CSK assessed as residual enzyme activity at 10 uM relative to untreated control; method in brief: as §2
[5] = target: Serine/threonine-protein kinase PAK 5 (Homo sapiens) (UniProt Q9P286); test: Inhibition of PAK5 assessed as residual enzyme activity at 10 uM relative to untreated control; method in brief: as §2
[6] = target: MAP kinase-activated protein kinase 3 (Homo sapiens) (UniProt Q16644); test: Inhibition of MAPKAPK3 assessed as residual enzyme activity at 10 uM relative to untreated control; method in brief: as §2
[7] = target: T2, Serine/threonine-protein kinase BRSK2 (Homo sapiens) (UniProt Q8IWQ3); test: Inhibition of BRSK2 assessed as residual enzyme activity at 10 uM relative to untreated control
T2 sequence (whole entry): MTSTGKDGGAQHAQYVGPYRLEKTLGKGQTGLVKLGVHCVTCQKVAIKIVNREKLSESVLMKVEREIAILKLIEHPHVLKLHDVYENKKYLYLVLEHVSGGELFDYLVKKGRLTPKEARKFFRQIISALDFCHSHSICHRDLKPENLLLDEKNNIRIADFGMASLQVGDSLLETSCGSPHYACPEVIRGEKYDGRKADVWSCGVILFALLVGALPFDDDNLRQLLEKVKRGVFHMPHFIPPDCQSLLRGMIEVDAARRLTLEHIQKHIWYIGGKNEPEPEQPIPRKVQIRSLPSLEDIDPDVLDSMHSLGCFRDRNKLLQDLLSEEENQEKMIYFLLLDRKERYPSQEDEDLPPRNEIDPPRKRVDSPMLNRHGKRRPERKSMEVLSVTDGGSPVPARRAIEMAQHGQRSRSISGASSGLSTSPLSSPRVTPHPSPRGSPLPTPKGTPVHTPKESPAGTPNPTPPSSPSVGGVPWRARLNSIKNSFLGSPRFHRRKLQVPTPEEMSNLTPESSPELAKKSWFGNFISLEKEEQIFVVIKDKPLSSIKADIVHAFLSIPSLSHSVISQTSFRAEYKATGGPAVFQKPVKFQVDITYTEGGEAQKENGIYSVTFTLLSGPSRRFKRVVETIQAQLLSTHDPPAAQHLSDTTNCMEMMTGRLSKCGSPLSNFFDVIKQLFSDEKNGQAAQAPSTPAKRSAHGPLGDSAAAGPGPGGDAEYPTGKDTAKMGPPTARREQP
Method in brief: (§3)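 Assayed with [γ-33P]ATP at 50 µM and 10 mM Mg acetate in 50 mM Tris/HCl pH 7.5, 0.1 mM EGTA, 0.1% 2-mercaptoethanol, 30 min, 21 °C. Phosphoric acid stop, P81 filter capture. ERK2 and Lck are mouse; AMPK is rat. 10 µM compound; % activity remaining relative to control without inhibitor, duplicates.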

[8] = target: MAP kinase-activated protein kinase 2 (Homo sapiens) (UniProt P49137); test: Inhibition of MAPKAPK2 assessed as residual enzyme activity at 10 uM relative to untreated control; method in brief: as §2
[9] = Inhibition of AMPK assessed as residual enzyme activity at 10 uM relative to untreated control; method in brief: as §3
[10] = target: Homeodomain-interacting protein kinase 2 (Homo sapiens) (UniProt Q9H2X6); test: Inhibition of HIPK2 assessed as residual enzyme activity at 10 uM relative to untreated control; method in brief: as §1
[11] = tested on: MKK1 (Oryctolagus cuniculus); test: Inhibition of MKK1 assessed as residual enzyme activity at 10 uM relative to untreated control

Tyrosine-protein kinase CSK (Homo sapiens), sequence (P41240 2-450 limits assumed): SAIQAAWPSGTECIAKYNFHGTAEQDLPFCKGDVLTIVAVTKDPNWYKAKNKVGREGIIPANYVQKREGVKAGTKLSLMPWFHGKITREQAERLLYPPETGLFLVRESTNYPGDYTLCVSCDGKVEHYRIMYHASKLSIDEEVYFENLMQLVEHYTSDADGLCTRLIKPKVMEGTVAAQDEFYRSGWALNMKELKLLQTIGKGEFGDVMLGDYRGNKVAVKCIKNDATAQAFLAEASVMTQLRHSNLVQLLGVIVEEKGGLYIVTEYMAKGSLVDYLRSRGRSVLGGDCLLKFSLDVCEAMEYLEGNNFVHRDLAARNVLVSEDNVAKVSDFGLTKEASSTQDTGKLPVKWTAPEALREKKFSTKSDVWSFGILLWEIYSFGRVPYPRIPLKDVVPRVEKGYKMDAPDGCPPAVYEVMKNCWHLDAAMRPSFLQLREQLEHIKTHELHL
MAP kinase-activated protein kinase 2 (Homo sapiens), sequence (P49137 whole entry, looked up): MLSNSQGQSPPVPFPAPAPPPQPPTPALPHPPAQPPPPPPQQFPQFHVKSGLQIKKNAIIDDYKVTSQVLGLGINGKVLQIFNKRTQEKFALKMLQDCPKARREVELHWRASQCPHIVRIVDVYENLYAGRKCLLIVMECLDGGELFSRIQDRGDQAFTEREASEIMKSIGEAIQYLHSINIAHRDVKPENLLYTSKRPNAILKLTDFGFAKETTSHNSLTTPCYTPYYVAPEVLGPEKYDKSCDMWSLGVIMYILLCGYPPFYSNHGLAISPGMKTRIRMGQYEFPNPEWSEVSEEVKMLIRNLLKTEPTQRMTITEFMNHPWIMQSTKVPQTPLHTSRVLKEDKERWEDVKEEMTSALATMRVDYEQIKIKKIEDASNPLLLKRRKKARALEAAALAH
Serine/threonine-protein kinase PAK 5 (Homo sapiens), sequence (Q9P286 whole entry, looked up): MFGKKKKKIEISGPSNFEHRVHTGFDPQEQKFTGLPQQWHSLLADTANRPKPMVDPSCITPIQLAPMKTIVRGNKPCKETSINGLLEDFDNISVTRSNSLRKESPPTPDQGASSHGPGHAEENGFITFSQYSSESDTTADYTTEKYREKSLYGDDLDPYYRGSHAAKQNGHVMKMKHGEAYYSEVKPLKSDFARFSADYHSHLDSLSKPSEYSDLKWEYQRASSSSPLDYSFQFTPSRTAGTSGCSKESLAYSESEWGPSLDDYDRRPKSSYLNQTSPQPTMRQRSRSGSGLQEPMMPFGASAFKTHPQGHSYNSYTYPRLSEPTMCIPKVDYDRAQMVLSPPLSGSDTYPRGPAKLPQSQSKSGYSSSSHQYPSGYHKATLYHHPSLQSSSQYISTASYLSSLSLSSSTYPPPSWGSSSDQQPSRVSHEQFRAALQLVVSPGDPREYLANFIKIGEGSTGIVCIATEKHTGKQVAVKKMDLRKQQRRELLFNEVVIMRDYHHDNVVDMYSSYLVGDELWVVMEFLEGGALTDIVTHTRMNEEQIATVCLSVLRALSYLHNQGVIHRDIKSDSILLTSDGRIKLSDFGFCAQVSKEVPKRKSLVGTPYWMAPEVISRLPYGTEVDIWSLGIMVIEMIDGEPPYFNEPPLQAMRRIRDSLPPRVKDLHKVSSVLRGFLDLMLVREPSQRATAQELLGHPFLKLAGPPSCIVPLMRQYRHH
Mitogen-activated protein kinase 3 (Homo sapiens), sequence (P27361 whole entry): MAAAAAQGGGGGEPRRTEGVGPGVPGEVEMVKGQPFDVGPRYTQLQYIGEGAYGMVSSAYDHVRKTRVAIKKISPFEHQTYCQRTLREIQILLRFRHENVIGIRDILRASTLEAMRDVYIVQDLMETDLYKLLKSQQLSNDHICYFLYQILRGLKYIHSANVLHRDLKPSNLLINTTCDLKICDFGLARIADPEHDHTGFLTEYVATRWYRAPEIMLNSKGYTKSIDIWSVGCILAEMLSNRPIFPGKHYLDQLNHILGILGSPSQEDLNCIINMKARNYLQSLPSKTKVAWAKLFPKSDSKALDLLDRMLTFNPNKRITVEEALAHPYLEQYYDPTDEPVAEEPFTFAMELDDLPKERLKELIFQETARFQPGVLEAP
Homeodomain-interacting protein kinase 2 (Homo sapiens), sequence (Q9H2X6 whole entry, looked up): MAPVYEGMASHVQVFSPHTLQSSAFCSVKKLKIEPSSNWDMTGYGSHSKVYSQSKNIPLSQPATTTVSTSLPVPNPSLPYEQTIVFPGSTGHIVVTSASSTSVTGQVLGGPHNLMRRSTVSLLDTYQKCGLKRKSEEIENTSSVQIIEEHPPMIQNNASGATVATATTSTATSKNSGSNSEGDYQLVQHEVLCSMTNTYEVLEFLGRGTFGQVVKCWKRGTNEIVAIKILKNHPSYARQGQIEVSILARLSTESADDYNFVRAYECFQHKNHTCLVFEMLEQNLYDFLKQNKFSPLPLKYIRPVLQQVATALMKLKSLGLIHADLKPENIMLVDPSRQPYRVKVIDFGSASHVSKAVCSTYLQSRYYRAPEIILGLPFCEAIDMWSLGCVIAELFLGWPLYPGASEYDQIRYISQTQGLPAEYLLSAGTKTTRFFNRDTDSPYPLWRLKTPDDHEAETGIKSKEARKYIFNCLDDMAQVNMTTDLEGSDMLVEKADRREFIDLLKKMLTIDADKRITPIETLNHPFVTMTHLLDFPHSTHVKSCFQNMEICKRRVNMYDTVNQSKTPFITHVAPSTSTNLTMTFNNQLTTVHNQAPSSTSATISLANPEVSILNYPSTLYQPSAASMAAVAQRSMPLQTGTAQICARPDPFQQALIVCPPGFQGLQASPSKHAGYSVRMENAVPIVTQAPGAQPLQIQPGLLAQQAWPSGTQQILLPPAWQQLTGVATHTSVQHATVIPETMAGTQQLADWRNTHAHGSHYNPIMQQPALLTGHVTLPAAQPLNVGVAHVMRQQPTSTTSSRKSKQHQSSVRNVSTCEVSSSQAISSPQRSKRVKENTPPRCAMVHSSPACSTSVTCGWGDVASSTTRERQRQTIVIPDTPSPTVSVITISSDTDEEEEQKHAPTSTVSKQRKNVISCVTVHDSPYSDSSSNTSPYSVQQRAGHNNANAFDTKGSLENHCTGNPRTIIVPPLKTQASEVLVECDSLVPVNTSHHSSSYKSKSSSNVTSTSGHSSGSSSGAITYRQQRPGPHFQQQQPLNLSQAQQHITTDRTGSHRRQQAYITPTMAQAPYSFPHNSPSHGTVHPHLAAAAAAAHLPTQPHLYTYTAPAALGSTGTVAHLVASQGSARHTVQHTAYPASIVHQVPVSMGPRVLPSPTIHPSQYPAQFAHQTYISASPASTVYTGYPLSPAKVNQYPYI
Homeodomain-interacting protein kinase 3 (Homo sapiens), sequence (Q9H422 whole entry, looked up): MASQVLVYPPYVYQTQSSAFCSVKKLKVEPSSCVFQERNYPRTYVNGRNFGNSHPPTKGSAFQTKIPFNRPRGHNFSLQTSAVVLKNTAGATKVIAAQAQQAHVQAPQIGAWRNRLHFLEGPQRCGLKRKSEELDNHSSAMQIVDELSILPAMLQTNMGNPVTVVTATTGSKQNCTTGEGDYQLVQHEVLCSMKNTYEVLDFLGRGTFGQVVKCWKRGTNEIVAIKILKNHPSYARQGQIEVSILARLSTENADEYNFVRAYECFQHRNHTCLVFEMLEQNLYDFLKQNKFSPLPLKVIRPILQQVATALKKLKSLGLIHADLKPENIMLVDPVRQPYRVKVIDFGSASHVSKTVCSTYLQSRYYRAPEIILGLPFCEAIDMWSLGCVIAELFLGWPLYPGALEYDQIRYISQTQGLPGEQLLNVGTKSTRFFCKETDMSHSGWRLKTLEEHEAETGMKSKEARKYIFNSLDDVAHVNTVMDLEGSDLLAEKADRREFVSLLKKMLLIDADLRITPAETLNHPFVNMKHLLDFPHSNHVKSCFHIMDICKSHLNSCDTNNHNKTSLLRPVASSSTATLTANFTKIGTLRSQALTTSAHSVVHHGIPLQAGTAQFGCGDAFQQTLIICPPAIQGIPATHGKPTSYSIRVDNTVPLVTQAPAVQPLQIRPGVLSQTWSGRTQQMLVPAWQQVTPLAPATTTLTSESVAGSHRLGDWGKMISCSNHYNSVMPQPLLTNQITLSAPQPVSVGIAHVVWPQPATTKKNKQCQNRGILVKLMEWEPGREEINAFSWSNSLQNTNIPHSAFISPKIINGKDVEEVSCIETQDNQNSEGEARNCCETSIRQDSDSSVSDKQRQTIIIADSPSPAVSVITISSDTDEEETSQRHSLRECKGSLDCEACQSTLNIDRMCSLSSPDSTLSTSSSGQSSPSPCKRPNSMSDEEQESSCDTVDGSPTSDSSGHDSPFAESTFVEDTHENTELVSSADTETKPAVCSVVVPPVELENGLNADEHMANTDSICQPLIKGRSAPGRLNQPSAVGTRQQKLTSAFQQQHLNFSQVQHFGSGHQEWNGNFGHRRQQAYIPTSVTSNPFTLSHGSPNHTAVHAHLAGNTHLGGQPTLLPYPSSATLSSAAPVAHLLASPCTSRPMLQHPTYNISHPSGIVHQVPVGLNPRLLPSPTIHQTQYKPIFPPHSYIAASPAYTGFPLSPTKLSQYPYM
MAP kinase-activated protein kinase 3 (Homo sapiens), sequence (Q16644 whole entry, looked up): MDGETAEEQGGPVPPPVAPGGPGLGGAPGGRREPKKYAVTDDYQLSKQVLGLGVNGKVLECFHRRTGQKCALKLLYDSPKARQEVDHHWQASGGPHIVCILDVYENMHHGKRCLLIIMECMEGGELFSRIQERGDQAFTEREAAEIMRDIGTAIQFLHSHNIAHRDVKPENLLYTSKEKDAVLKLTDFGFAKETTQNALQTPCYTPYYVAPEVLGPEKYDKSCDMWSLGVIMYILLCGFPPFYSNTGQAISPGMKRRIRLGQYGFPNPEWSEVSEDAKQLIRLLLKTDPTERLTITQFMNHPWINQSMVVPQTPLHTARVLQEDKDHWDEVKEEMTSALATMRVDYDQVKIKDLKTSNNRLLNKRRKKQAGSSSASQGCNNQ

Activity [1] [%]	Activity [2] [%]	Activity [3] [%]	Activity [4] [%]	Activity [5] [%]	Activity [6] [%]	Activity [7] [%]	Activity [8] [%]	Activity [9] [%]	Activity [10] [%]	Activity [11] [%]	Compound
90	87	64	74	87	69	22	84	59			O=Cc1c[nH]c2c1ccc1c3ccccc3[nH]c12
101	108	97	98	82	89	58	118	80	59	87	c1ccc2c(c1)[nH]c1c2ccc2cc[nH]c21
92	97	106	72	99	88	76	95	79	72	75	c1ccc2c(c1)[nH]c1c3cc[nH]c3ccc21
105	95	100	87	96	90	101	95	85	95	104	O=Cc1c[nH]c2ccc3c4ccccc4[nH]c3c12
